Eight compounds from ChEMBL document CHEMBL1926663, “Identification of new aminoacid amides containing the imidazo[2,1-b]benzothiazol-2-ylphenyl moiety as inhibitors of tumorigenesis by oncogenic Met signaling” (Eur J Med Chem, 2012) can be followed below.

A short description of series [1]: Chemical stability in solid state. In kind it is physicochemical.
Series [2] in a line: Chemical stability in DMSO. In kind it is physicochemical.
A short description of series [3]: Chemical stability in chloroform. Format: physicochemical.
The nature of series [4]: Chemical stability in methanol. In kind it is physicochemical.
For series [5], the system named is MDCK. The experiment in a line: Cytotoxicity against HGF-stimulated […] MDCK cells at biologically active concentration. Format: cell-based.
Series [6] deals with MDCK. The experiment in a line: Cytotoxicity against HGF-stimulated […] MDCK cells at 50 to 100 fold higher biologically active concentration. Format: cell-based.
Series [7] deals with HepG2. The experiment in a line: Cytotoxicity against serum-starved human HepG2 cells assessed as reduction of cell survival after 48 hrs by Cell Titer-Glo luminescent assay. In kind it is functional, cell-based. In general terms: ATP-based viability assays read luminescence as a measure of living cells.
In series [8] the test system is GTL 16. The series is described as follows: Cytotoxicity against serum-starved human GTL16 cells assessed as reduction of cell survival after 48 hrs by Cell Titer-Glo luminescent assay. In kind it is functional, cell-based.
For series [9], the system named is BT-474. The experiment in a line: Cytotoxicity against serum-starved human BT474 cells assessed as reduction of cell survival at 10 to 30 uM after 48 hrs by Cell Titer-Glo luminescent assay. Format: functional, cell-based. In a few lines:
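Cells were held in serum-free medium for 24 h, then exposed to compound for 48 h. Viability was read by CellTiter-Glo luminescence, and data come from three independent experiments run in duplicate. BT474 was routinely maintained in RPMI with 4 mM L-glutamine, 10% FBS and penicillin/streptomycin at 37 °C under 5% CO2.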

Series [10] concerns MCF7. The series is described as follows: Cytotoxicity against serum-starved human MCF7 cells over-expressing ErbB2 cells assessed as reduction of cell survival at 10 to 30 uM after 48 hrs by Cell Titer-Glo luminescent assay. Format: functional, cell-based.
For series [11], the target named is Hepatocyte growth factor receptor (Homo sapiens) (UniProt P08581). The series is described as follows: Inhibition of Met-mediated scattering in HGF-stimulated […] MDCK cells at 10 uM pre-incubated overnight prior to HGF stimulation for 24 hrs measured after 24 to 48 hrs. Format: cell-based. The method, boiled down:
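MDCK cells in DMEM with 2% FBS, 1000 cells/well, settled overnight; compounds 0.1–100 µM overnight at 37 °C, then HGF 20 ng/ml for 24 h; further 24–48 h; PBS wash, 4% PFA fix; scattered cells counted in 30 colonies; IC50 = 50% inhibition of scattering.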

Series [12] has the same target. The experiment in a line: Inhibition of Met-mediated scattering in HGF-stimulated […] MDCK cells pre-incubated overnight prior to HGF stimulation for 24 hrs measured after 24 to 48 hrs. Format: cell-based.
The target of series [13] is Macrophage-stimulating protein receptor (Homo sapiens) (UniProt Q04912). The experiment in a line: Inhibition of TEL-fused RON-mediated mouse BA/F3 cell proliferation at 1 uM after 48 hrs by cell titre blue based spectrophotometry. To be noted: BaF3. The method, boiled down: (§1)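 Ba/F3 cells expressing active kinase forms, or IL3-dependent; 2×10^4 cells/well; 1/2 serial dilutions from 0 to 10 µM (text also gives 0.1–40 µM); 48 h at 37 °C; Cell Titer Blue; absorbance at 490 nm with cell-free blank for background; proliferation as % of untreated cells; triplicate.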

The test system of the next series is BaF3. The experiment in a line: Antiproliferative activity against IL3-stimulated mouse BA/F3 cells at 1 uM after 48 hrs by cell titre blue based spectrophotometry. In kind it is functional. The method, boiled down: as §1
The target of series [14] is Epidermal growth factor receptor (Homo sapiens) (UniProt P00533). The experiment in a line: Inhibition of ErbB1 phosphorylation in human BT474 cells at 1 to 10 uM pretreated overnight prior to HGF stimulation by Western blot analysis. In kind it is cell-based. The conditions noted are these: BT-474. The method, boiled down:
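BT-474 cells starved, pretreated overnight with compound at 1, 3, 10 µM, then HGF 20 ng/ml; total extracts immunoblotted for phospho-ErbBs; ERK as loading control.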
For orientation: In western blotting, separated proteins are transferred to a membrane and probed.

A short description of series [15]: Antitumor activity against human GTL16 cells xenografted in nude mouse assessed as reduction tumor weight at 10 mg/kg, ip administered for every 2 days for 21 days (reference value: 865.4 348.9 mg). Format: functional, GTL 16. To be noted: route intraperitoneal. In general terms: A xenograft is tissue or cells of one species grown in another, often human tumour cells in immunodeficient mice.

Series [16] can be described thus: Antitumor activity against human GTL16 cells xenografted in nude mouse assessed as reduction tumor weight at 30 mg/kg, ip administered for every 2 days for 21 days (reference value: 865.4 348.9 mg). The conditions noted are these: route intraperitoneal. In kind it is functional, GTL 16.
A short description of series [17]: Cytotoxicity against cortical neurons assessed as reduction in cell viability at 100 uM after 24 hrs by Cell Titer-Glo luminescent assay. The conditions noted are these: cortical neurone. The method, boiled down:
(§2)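 Primary embryonic cortical neuron and hepatocyte cultures exposed to compound for 24 h; viability read by Cell Titer Glo luminescence; quadruplicate.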

The test system of another series is Hepatocyte. The series is described as follows: Cytotoxicity against hepatocytes assessed as reduction in cell viability at 100 uM after 24 hrs by Cell Titer-Glo luminescent assay. In kind it is cell-based. In a few lines:
as §2

The nature of series [18]: Antitumor activity against human GTL16 cells xenografted in nude mouse assessed as reduction tumor weight at 10 to 30 mg/kg, ip administered for every 2 days for 21 days. The conditions noted are these: dose mg/kg 10-30; route intraperitoneal. Format: functional, GTL 16. Set-up: scale not given: the % may be the effect or the level left.
Another series has as its system Mus musculus. The series is described as follows: Toxicity in human GTL16 cells xenografted nude mouse assessed as reduction of body weight at 10 to 30 mg/kg, ip administered for every 2 days for 21 days. In kind it is organism-based. On the set-up: dose 10-30 mg/kg, route intraperitoneal. The conditions noted are these: in vivo.
The target of series [19] is Hepatocyte growth factor receptor (Homo sapiens) (UniProt P08581). The conditions noted are these: BaF3; 1 uM.
Series [20] shares this target. The conditions noted are these: HepG2, 10 uM.
The target is the same in series [21]. The conditions noted are these: 1 uM.
For series [22] the target is unchanged. To be noted: 10 uM.
Series [23] deals with HepG2. The series is described as follows: Cytotoxicity against serum-starved human HepG2 cells at 2 uM after 48 hrs by Cell Titer-Glo luminescent assay. Format: functional, cell-based.
For series [24], the system named is GTL 16. The experiment in a line: Cytotoxicity against serum-starved human GTL16 cells at 2 uM after 48 hrs by Cell Titer-Glo luminescent assay. In kind it is functional, cell-based.
For series [25], the system named is MCF7. The experiment in a line: Cytotoxicity against serum-starved human MCF7 cells over-expressing ErbB2 cells at 2 uM after 48 hrs by Cell Titer-Glo luminescent assay. In kind it is functional, cell-based.
The test system of series [26] is BT-474. The series is described as follows: Cytotoxicity against serum-starved human BT474 cells at 2 uM after 48 hrs by Cell Titer-Glo luminescent assay. Format: functional, cell-based.
For series [27], the system named is BT-474. The experiment in a line: Cytotoxicity against serum-starved human BT474 cells at 10 uM after 48 hrs by Cell Titer-Glo luminescent assay. In kind it is functional, cell-based.
The test system of series [28] is MCF7. The experiment in a line: Cytotoxicity against serum-starved human MCF7 cells over-expressing ErbB2 cells at 10 uM after 48 hrs by Cell Titer-Glo luminescent assay. In kind it is functional, cell-based.

Active and inactive are the calls of the source. The rule behind the calls is not given here.

The term inhibition denotes the relative decrease from the control value, in per cent.

As to `Cc1cc(C)cc(CC(=O)N[C@@H](Cc2ccccc2)C(=O)Nc2ccc(-c3cn4c(n3)sc3ccccc34)cc2)c1`, the Stability result in series [1], in series [2], in [3] and in series [4] was “Stable” in each case. Moreover, the Activity entry was “Non-toxic” with MDCK [5], “Toxic” with MDCK [6], “Dose-dependent effect” in the series on HepG2 [7] and “Dose-dependent effect” in the series on GTL 16 [8]. Moreover, the outcome in the series on BT-474 [9] and in the series on MCF7 [10] was inactive.
Turning to `Cc1ccc(CC(=O)N[C@@H](Cc2ccccc2)C(=O)Nc2ccc(-c3cn4c(n3)sc3ccccc34)cc2)cc1`, the Stability entry in series [1], in series [2], in series [3] and in series [4] was “Stable” in each case. Moreover, the inhibition in series [11] is 30%. The Activity result in the series on MDCK [5] is “Non-toxic”; in the series on MDCK [6], “Toxic”.
Regarding `O=C(Cc1cc(C(F)(F)F)cc(C(F)(F)F)c1)N[C@H](Cc1ccccc1)C(=O)Nc1ccc(-c2cn3c(n2)sc2ccccc23)cc1`, the Stability entry in series [1], in series [2], in series [3] and in series [4] was “Stable” each time. Further, the Activity entry in the series with MDCK [5] is “Non-toxic”; in the series on MDCK [6] it was “Toxic”; with HepG2 [7] it was “Dose-dependent effect”; in the series on GTL 16 [8], “Dose-dependent effect”. Besides, the result in the series on BT-474 [9] and in the series with MCF7 [10] was inactive.
Regarding `Cc1cc(C)cc(CC(=O)NCC(=O)Nc2ccc(-c3cn4c(n3)sc3ccccc34)cc2)c1`, the Stability result in series [1], in series [2], in series [3] and in series [4] was “Stable” throughout. For the same compound, in series [12], the inhibition entry was “inactive”.
For `O=C(Cc1cc(C(F)(F)F)cc(C(F)(F)F)c1)N[C@@H](Cc1ccccc1)C(=O)Nc1ccc(-c2cn3c(n2)sc2ccccc23)cc1`, the inhibition entry in series [13] and in series [19] was “Active” in each case. In the series with BaF3, the result was Active. Moreover, the inhibition entry in [14] is “inactive”. Further, the Activity in series [15] is 268.8 mg; in series [16], 234.8 mg; in [17] it was 12%; in the series with Hepatocyte, 28%; in [18] it was 70%; in the series on Mus musculus it was “Non-toxic”. For the same compound, the Activity entry with MDCK [5] is “Non-toxic”; in the series with MDCK [6], “Toxic”; in the series with HepG2 [7], “Dose-dependent effect”; in the series with GTL 16 [8], “Dose-dependent effect”. Also, the Stability result in [1], in series [2], in series [3] and in series [4] was “Stable” in each case. Also, the outcome with BT-474 [9] and in the series with MCF7 [10] was inactive. Further, the results for the inhibition in series [20], in series [21] and in series [22] were 30%, 21% and 53%, respectively.
Consider `Cc1[nH]c(/C=C2\C(=O)Nc3ccc(S(=O)(=O)N(C)c4cccc(Cl)c4)cc32)c(C)c1C(=O)N1CCN(C)CC1`, for which the outcome with HepG2 [23] and in the series on GTL 16 [24] was Active. In addition, the result in the series on MCF7 [25] and with BT-474 [26] was inactive.
Take `O=C(Cc1cc(F)cc(F)c1)N[C@@H](Cc1ccccc1)C(=O)Nc1ccc(-c2cn3c(n2)sc2ccccc23)cc1`: the Stability result in [1], in series [2], in [3] and in series [4] was “Stable” in each case. The Activity entry in the series with MDCK [5] is “Non-toxic”; in the series with MDCK [6], “Toxic”; in the series with HepG2 [7], “Dose-dependent effect”; in the series with GTL 16 [8], “Dose-dependent effect”. Further, the outcome in the series on BT-474 [9] and in the series with MCF7 [10] was inactive.
As for `COc1cc2ncnc(Nc3ccc(F)c(Cl)c3)c2cc1OCCCN1CCOCC1`, the outcome in the series on BT-474 [27] and in the series with MCF7 [28] was Active.
